Bfl-1 Bim block: inhibitors of Bim binding to Bfl-1, primary screen, biochemical, multiplexed, bead-based flow cytometry | Bim-Bfl-1 binding inhibition | inhibition, % at 10 µM | 190,000 compounds, 0.12% hits | AID 1008, 2008
Bcl-W Bim block: inhibitors of Bim binding to Bcl-W, primary screen, biochemical, multiplexed, bead-based flow cytometry; Bcl-2-like protein 2 (Homo sapiens), Q92843; Bim peptide-Bcl-W binding; inhibition, % at 10 µM; 190,000 compounds, 0.02% hits; AID 952, 2007;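 further: higher means less fluorescent Bim peptide bound to Bcl-W beads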
Bcl-B Bim block: inhibitors of Bim-Bcl-B binding, primary screen, biochemical, multiplexed, human Bcl-2 family. AID 951, 2007. Bcl-2-like protein 10 (Homo sapiens), Q9HD36. inhibition, % at 10 µM. 190,000 compounds, 0.073% hits. bead-based flow cytometry, Bim peptide-Bcl-B binding
Target sequence (Q9HD36 whole entry, looked up): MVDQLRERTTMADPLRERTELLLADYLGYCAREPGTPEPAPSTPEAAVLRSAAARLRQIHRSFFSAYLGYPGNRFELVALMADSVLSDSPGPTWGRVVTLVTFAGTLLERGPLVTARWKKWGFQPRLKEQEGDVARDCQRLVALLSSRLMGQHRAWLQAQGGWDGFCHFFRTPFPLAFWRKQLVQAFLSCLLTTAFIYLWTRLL
MDM2 E3 inh: MDM2-luciferase reporter signal enhancers, primary screen, MDM2 E3 ligase inhibitor project, cell-based, luminescence, 1536-well; 210,000 compounds, 0.11% hits; signal enhancement, % at 5 µM; AID 1230, 2008; cell-based MDM2 ubiquitination luciferase reporter, 2 h; 0 = plate control, 100 = twice control, blank-subtracted;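 active means signal enhancement of 30% or more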;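 further: luminescence tracks abundance of the self-degrading MDM2-luciferase fusion protein; higher signal means inhibition of MDM2 E3 ligase activity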
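Material: Stable MDM2–luciferase fusion reporter cells | Amount: 2000 cells seeded into each well | Dosing: One concentration, 5 µM, with 0.2% DMSO | Incubation: 4 h cell settling then 2 h compound exposure, 37 °C | Measured by: Luciferase luminescence | Read-out basis: % enhancement relative to plate controls after blank subtraction | Benchmarks: Control and blank well means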
Bim-Bcl-XL: inhibitors of Bim-Bcl-XL binding, primary screen, biochemical, multiplexed, bead flow cytometry, human Bcl-XL; inhibition, % at 10 µM; 190,000 compounds, 0.04% hits; Bim peptide-Bcl-XL binding, fluorescence; Bcl-2-like protein 1 (Homo sapiens), Q07817
Bcl-2 Bim block: inhibitors of Bim-Bcl-2 binding, primary screen, biochemical, multiplexed, human Bcl-2 family; Apoptosis regulator Bcl-2 (Homo sapiens), P10415; Bead-based flow cytometry, Bim peptide-Bcl-2 binding; inhibition, % at 10 µM; 190,000 compounds, 0.06% hits; in the data active means inhibition above about 40%
Hits are given with their value; . = inactive; / = no result shown. Rows were chosen to be rich in hits. Some 0.27% of all compounds tested hit in one or more screens of this group. Unless noted, no stated cut-off is given here; in the data, active means inhibition above about 40%.

SMILES | Bfl-1 Bim block | Bcl-W Bim block | Bcl-B Bim block | MDM2 E3 inh | Bim-Bcl-XL | Bcl-2 Bim block
C=C1C(=O)O[C@H]2C[C@@H](C)[C@@H]3C=CC(=O)[C@@]3(C)C[C@H]12 | / | / | / | 35 | / | /
COc1ccc(C(=O)O/N=C(/C(N)=O)P(=O)(OC(C)C)OC(C)C)cc1 | / | / | / | . | / | /
Cc1ccc(-c2nc3ccccc3c(=O)n2-c2cccnc2)cc1 | . | . | . | 34 | . | .
CN1CCC(C)(O)C2CCCCC21 (configuration not stated) | . | . | . | . | . | .
CN1C(=O)CN=C(c2ccccc2)c2cc([N+](=O)[O-])ccc21 | . | . | . | / | . | .
COP(=O)(CC(=O)O)c1ccccc1 (configuration not stated) | . | . | 95 | . | 51 | .
Cc1ccc(N2C(=O)NC(=O)/C(=C\C=C\c3ccco3)C2=O)cc1C | . | . | . | 53 | . | .
Oc1ccc2c3c1O[C@H]1c4oc5ccccc5c4C[C@@]4(O)[C@@H](C2)N(CC2CC2)CC[C@]314 | / | / | / | . | / | /
O=C1NC(=O)N(CCc2ccc(F)cc2)C(=O)/C1=C\C=C\c1ccccc1 | . | . | . | 50 | . | .
Cc1cccc(N2C(=O)NC(=O)/C(=C\C=C\c3ccco3)C2=O)c1 | / | / | / | . | / | /
Cc1cccc(N2C(=O)NC(=O)/C(=C\c3cccn3-c3ccc(Cl)cc3)C2=O)c1 | . | . | . | 40 | . | .
C=CCN1C(=O)NC(=O)/C(=C/C=C/c2ccccc2)C1=O | . | . | . | . | . | .
C=C1C(=O)O[C@@H]2C[C@@H](C)[C@@H]3C=CC(=O)[C@@]3(C)[C@@H](OC(=O)CC(=O)O[C@H]3[C@@H]4C(=C)C(=O)O[C@@H]4C[C@@H](C)[C@@H]4C=CC(=O)[C@]43C)[C@H]12 | / | / | / | . | / | /
C=C1C(=O)O[C@@H]2C[C@@H](C)[C@@H]3C4OC4C(=O)[C@@]3(C)[C@@H](O)[C@H]12 (some centres not stated) | / | / | / | 31 | / | /
c1ccc(-c2nc(N3CCOCC3)s[n+]2-c2ccccc2)cc1 | 52 | . | . | . | . | .
O=c1c2ccccc2nc(-c2ccccc2)n1-c1cccnc1 | . | . | . | . | . | .
